Test results reported in ChEMBL document CHEMBL1137132, “The synthesis and SAR of 2-arylsulfanyl-phenyl piperazinyl acetic acids as glyT-1 inhibitors” (Bioorg Med Chem Lett, 2004).

Tests used:
[1] = molecular target: T1, Sodium- and chloride-dependent glycine transporter 1 (Homo sapiens, UniProt P48067); assay: Inhibition of uptake of [3H]-glycine into cells transfected with human GlyT-1b transporter
T1 sequence (P48067 whole entry): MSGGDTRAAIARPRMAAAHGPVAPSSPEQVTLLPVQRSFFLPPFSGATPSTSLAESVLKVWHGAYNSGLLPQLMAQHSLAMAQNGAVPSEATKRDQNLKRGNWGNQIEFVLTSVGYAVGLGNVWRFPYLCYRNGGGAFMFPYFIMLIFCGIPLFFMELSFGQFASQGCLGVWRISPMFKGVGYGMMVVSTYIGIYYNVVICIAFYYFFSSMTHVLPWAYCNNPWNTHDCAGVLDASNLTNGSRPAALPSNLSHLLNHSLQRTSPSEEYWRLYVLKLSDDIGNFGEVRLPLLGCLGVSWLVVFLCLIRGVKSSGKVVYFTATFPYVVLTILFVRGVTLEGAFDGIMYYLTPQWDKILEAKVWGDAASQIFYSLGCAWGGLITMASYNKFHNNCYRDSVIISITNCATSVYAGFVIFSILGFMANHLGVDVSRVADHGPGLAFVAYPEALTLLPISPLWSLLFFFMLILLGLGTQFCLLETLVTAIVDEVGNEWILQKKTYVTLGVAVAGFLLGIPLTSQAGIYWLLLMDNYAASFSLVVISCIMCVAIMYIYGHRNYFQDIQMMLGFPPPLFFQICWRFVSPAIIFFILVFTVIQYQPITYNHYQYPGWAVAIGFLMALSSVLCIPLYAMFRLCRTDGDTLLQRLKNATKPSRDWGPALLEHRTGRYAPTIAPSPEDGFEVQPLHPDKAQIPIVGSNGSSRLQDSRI

[2] = Oral bioavailability in rat; type: ADME, organism-based; settings: in vivo
In short: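 Rat pharmacokinetics, oral dosing as a solution.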

Rattus norvegicus = assay: Compound tested for increase in levels of glycine in the ventral hippocampus at a dose of 4.6 mg/kg after 60 min of s.c. administration; type: functional
In short: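 In vivo microdialysis in freely moving rats, ventral hippocampus. Compound given subcutaneously. Extracellular glycine measured, with mean basal pre-injection values normalised to 100%; n is the number of animals.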

[3] = Half-life in rat; type: ADME; settings: in vivo
[4] = Plasma clearance in rat; type: ADME, organism-based

Compound	IC50 [1] [nM]	further results
COc1ccc(Sc2ccccc2N2CCN(CC(=O)O)CC2C)cc1 (stereo not drawn)	> 10000	
COc1ccc(Sc2ccccc2N2CCN(CC(=O)O)C(C)(C)C2)cc1	1500	
CC1CN(c2ccccc2Sc2ccc(Cl)cc2)C(C)CN1CC(=O)O (stereo not drawn)	360	
CC1CN(c2ccccc2Sc2ccc(O)cc2)C(C)CN1CC(=O)O (stereo not drawn)	3600	
CC(=O)Nc1ccc(Sc2ccccc2N2CC(C)N(CC(=O)O)CC2C)cc1 (stereo not drawn)	22000	
COc1ccc(Sc2ccc(Cl)cc2N2CCN(CC(=O)O)C(C)C2)cc1 (stereo not drawn)	290	
CC1CN(c2ccccc2Sc2ccc(-c3ccccc3)cc2)C(C)CN1CC(=O)O (stereo not drawn)	> 10000	
COc1ccc(Sc2ccccc2N2C[C@@H](C)N(CC(=O)O)C[C@@H]2C)cc1	160	
Cc1ccc(Sc2ccccc2N2CC(C)N(CC(=O)O)CC2C)cc1 (stereo not drawn)	550	
COc1ccc(Sc2ccc(OC)cc2N2CC(C)N(CC(=O)O)CC2C)cc1 (stereo not drawn)	> 50000	
COc1ccc(Sc2ccccc2N2CC(C)N(CC(=O)O)CC2C)cc1 (stereo not drawn)	580	
COc1ccc(Sc2ccccc2N2C[C@H](C)N(CC(=O)O)C[C@H]2C)cc1	53000	
COc1ccc(Sc2ccccc2N2C[C@H](C)N(CC(=O)O)C[C@@H]2C)cc1	18000	
CC1CN(c2ccccc2Sc2ccc(F)cc2)C(C)CN1CC(=O)O (stereo not drawn)	1900	
COc1ccc(Sc2ccc(Cl)cc2N2CCN(CC(=O)O)[C@@H](C)C2)cc1	1400	
COc1ccc(Sc2ccc(OC)cc2N2CCN(CC(=O)O)C(C)C2)cc1 (stereo not drawn)	4600	
COc1ccc(Sc2ccc(Cl)cc2N2CC(C)N(CC(=O)O)CC2C)cc1 (stereo not drawn)	1700	
COc1ccc(Sc2ccccc2N2CCN(CC(=O)O)CC2)cc1	> 10000	
CN(CC[C@@H](Oc1ccc(C(F)(F)F)cc1)c1ccccc1)CC(=O)O	320	
COc1ccc(Sc2ccc(C)cc2N2CCN(CC(=O)O)C(C)C2)cc1 (stereo not drawn)	1600	
COc1ccc(Sc2ccccc2N2C[C@@H](C)N(CC(=O)O)C[C@H]2C)cc1	16000	
COc1ccc(Sc2ccc(Cl)cc2N2CCN(CC(=O)O)[C@H](C)C2)cc1	150	bioavailability [2]: 100%; Increase (Rattus norvegicus): 140%; half-life [3]: 4 h; clearance [4]: 6.67 mL/min/kg
CC1CN(c2ccccc2Sc2ccccc2)C(C)CN1CC(=O)O (stereo not drawn)	2900	
COc1ccc(Sc2ccccc2N2CCN(CC(=O)O)C(C)C2)cc1 (stereo not drawn)	1700	
